Drawing on ChEMBL document CHEMBL1811853, “Design and evaluation of 3-aminopyrazolopyridinone kinase inhibitors inspired by the natural product indirubin” (Bioorg Med Chem, 2011), this text covers inhibition and solubility for 33 compounds.

The target in series [1] is T1, MAP kinase-activated protein kinase 5 (Homo sapiens) (UniProt Q8IW41).
T1 sequence (whole entry): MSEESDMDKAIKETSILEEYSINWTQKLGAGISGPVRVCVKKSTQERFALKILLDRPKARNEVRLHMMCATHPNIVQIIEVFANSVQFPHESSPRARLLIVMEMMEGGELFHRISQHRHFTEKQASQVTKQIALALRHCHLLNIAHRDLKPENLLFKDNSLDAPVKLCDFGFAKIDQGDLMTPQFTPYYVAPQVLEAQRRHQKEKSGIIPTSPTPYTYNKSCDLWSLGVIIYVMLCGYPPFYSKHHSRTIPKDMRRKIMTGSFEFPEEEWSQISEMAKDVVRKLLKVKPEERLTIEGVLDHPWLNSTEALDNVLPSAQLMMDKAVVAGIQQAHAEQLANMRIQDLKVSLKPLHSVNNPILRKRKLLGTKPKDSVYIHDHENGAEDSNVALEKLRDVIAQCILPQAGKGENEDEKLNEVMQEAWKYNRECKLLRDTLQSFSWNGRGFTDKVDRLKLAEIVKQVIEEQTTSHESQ
As to the kind of experiment: Inhibition of PRAK1 at 30 uM by microfluidic mobility shift assay. Put shortly: (§1)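 Single-concentration screen, singlicate, 30 uM final (diluted from 1 mM DMSO solutions), fluorescently tagged peptide substrate appropriate to each kinase, ATP at apparent Km for each protein. Phosphorylated and unphosphorylated peptides separated electrophoretically; conversion is the phosphorylated peak area over the sum of both peaks. No-inhibitor and no-ATP controls; H89 reference on each plate.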

Series [2] has as its target Ribosomal protein S6 kinase alpha-5 (Homo sapiens) (UniProt O75582). As to the kind of experiment: Inhibition of MSK1 at 30 uM by microfluidic mobility shift assay. An outline of the steps: as §1
Series [3] deals with T2, Protein kinase C zeta type (Homo sapiens) (UniProt Q05513).
T2 sequence (whole entry): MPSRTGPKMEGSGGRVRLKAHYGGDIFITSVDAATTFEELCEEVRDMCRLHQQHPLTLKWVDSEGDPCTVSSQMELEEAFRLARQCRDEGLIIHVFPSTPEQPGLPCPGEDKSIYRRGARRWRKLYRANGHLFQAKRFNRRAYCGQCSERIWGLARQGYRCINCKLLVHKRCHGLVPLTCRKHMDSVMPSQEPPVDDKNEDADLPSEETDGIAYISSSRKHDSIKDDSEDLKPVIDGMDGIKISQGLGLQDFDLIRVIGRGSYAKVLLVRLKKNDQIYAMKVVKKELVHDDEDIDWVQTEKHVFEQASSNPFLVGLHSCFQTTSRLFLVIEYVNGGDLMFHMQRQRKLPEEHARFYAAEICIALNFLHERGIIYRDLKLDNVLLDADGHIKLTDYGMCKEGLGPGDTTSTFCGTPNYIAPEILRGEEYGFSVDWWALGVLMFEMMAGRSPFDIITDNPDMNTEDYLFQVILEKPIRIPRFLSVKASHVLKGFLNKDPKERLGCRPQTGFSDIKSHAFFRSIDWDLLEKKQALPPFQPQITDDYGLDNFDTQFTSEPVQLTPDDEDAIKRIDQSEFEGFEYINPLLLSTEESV
Nature of the series: Inhibition of PKCz at 30 uM by microfluidic mobility shift assay. An outline of the steps: as §1

Series [4] concerns the target Serine/threonine-protein kinase Chk2 (Homo sapiens, UniProt O96017). As to the kind of experiment: Inhibition of CHK2 at 30 uM by microfluidic mobility shift assay. Put shortly:
as §1

Series [5] is described as follows: Aqueous solubility of the compound by HPLC analysis. The format is physicochemical. As to conditions: water. An outline of the steps:
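Solubility determined by HPLC measurement of the concentration in saturated aqueous solutions of the compounds.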

Converted amounts (≈) assume the structure as drawn.

Serine/threonine-protein kinase Chk2, sequence (O96017 whole entry): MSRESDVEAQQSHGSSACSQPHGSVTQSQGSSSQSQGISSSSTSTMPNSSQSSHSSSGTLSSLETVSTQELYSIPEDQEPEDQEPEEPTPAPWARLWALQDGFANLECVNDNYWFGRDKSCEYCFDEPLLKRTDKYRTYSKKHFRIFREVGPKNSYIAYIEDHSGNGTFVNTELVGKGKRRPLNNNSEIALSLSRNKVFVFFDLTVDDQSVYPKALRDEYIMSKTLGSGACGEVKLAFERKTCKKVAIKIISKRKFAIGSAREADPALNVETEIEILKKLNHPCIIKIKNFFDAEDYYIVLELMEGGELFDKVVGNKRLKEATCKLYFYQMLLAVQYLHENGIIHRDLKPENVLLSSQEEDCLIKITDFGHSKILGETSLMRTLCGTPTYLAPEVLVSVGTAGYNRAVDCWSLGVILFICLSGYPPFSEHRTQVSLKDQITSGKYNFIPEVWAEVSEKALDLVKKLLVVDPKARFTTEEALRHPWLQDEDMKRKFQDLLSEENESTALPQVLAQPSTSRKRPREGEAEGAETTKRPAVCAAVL
Ribosomal protein S6 kinase alpha-5 (Homo sapiens), sequence (O75582 whole entry, looked up): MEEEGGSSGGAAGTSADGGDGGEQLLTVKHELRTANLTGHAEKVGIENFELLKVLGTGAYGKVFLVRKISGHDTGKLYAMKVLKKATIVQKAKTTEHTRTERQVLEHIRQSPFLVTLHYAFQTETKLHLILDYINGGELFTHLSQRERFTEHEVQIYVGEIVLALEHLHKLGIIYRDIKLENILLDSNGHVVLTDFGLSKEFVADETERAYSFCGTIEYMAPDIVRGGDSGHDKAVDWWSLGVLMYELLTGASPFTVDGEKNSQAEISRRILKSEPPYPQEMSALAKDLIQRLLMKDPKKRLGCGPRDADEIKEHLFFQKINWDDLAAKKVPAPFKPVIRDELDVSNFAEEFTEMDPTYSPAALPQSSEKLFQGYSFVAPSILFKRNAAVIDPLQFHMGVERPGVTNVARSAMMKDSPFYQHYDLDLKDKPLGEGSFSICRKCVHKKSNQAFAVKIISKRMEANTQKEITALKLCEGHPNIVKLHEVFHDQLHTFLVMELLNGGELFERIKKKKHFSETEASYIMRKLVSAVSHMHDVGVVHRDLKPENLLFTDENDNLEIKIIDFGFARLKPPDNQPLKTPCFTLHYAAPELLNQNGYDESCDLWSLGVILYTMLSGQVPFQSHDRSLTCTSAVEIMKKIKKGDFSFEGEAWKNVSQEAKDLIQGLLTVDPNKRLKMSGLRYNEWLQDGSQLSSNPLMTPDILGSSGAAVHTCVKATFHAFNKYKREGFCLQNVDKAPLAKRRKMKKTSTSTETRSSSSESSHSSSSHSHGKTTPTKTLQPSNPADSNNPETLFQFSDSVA

As for `Nc1n[nH]c2c3c([nH]c(=O)c12)CCCC3`, the inhibition (in general, the relative decrease from the control value, in per cent) in series [1] was 0%; in series [2], 1%; in series [3], -5%; in series [4], 7%.

Turning to `COc1cccc(-c2cc3[nH]nc(N)c3c(=O)[nH]2)c1`, the inhibition was 10% in series [1], 49% in series [2], -1% in series [3] and 52% in series [4].

Consider `Nc1n[nH]c2cc(-c3ccc(N4CCOCC4)cc3)[nH]c(=O)c12`, for which the inhibition was 11% in series [1], 39% in series [2], -2% in series [3] and 38% in series [4].

Regarding `Cc1cc2[nH]nc(N)c2c(N2CCCCC2)n1`, the inhibition in series [1] came to 10%; in series [2] it was 87%; in series [3], 43%; in series [4], 33%. In series [5], the solubility – broadly, the dissolved amount per volume that the medium holds – came to 794 µg/mL (≈ 3430 µM).

`COCCNc1nc(C)cc2c1c(N)nn2C`: the inhibition was 5% in series [1], 0% in series [2], -10% in series [3] and -2% in series [4].

With `Cc1cc2c(c(N)nn2C)c(N2CC[C@H](O)C2)n1`, the inhibition was 1% in series [1], 4% in series [2], 19% in series [3] and -2% in series [4].

Consider `Nc1n[nH]c2cc(-c3ccccn3)[nH]c(=O)c12`, for which the inhibition worked out at 18% in series [1], 35% in series [2], 3% in series [3] and 47% in series [4].

`Cc1cc2[nH]nc(N)c2c(=O)[nH]1`: the inhibition in series [1] is 8%; in series [2], 56%; in series [3], 10%; in series [4] it was 27%. The compound also registered a solubility in series [5] of 1640 µg/mL (≈ 9960 µM).

On to `COc1ccccc1-c1cc2nn(-c3ccccc3)c(N)c2c(=O)[nH]1`, for which the inhibition in series [1] amounted to 6%; in series [2], 7%; in series [3], 4%; in series [4], 16%.

In the case of `Cc1cc2c(c(NC(=O)Nc3ccccc3)nn2C)c(=O)[nH]1`, the inhibition in series [1] worked out at 4%; in series [2], 0%; in series [3], 19%; in series [4] it was 2%. This compound also displayed a solubility in series [5] of less than 1 µg/mL.

Regarding `CC(C)(C)c1cc2nn(-c3ccccc3)c(N)c2c(=O)[nH]1`, the inhibition in series [1] is 2%; in series [2], -1%; in series [3] it was -1%; in series [4], 5%.

Take `Cn1nc2c3c(nc(-c4ccccc4)cc31)NCC(=O)N2`: the inhibition came to 3% in series [1], 0% in series [2], 5% in series [3] and 5% in series [4].

For the compound `COc1ccc(-c2cc3c(c(N)nn3C)c(=O)[nH]2)cc1`, the inhibition in series [1] is 16%; in series [2], 9%; in series [3], -3%; in series [4], 16%.

`COC(=O)CCc1c(C)[nH]c(=O)c2c(N)nn(C)c12`: the inhibition in series [1] was 2%; in series [2], 7%; in series [3], 14%; in series [4], -1%. For the same compound, the solubility in series [5] is 469 µg/mL (≈ 1770 µM).

Regarding `COc1ccc(-c2c(C)[nH]c(=O)c3c(N)nn(C)c23)cc1`, the inhibition in series [1] came to 13%; in series [2], 13%; in series [3], 10%; in series [4] it was 18%.

For `Cn1nc(N)c2c(=O)[nH]c(-c3ccccn3)cc21`, the inhibition was 9% in series [1], -4% in series [2], 0% in series [3] and 25% in series [4].

For `Cc1cc2c(c(N)nn2C)c(=O)[nH]1`, the inhibition amounted to 5% in series [1], 4% in series [2], 0% in series [3] and 3% in series [4]. Besides, the solubility in series [5] stood at 1220 µg/mL (≈ 6830 µM).

Take `CC(=O)Nc1nn(C)c2cc(-c3ccc(N4CCN(C)CC4)cc3)[nH]c(=O)c12`: the inhibition in series [1] was 6%; in series [2], 0%; in series [3], 6%; in series [4], 3%.

Regarding `Cn1nc(N)c2c(=O)[nH]c(-c3ccccc3)cc21`, the inhibition in series [1] is 11%; in series [2] it was 9%; in series [3] it was 6%; in series [4] it was 16%. This compound also had a solubility in series [5] of 76 µg/mL (≈ 316 µM).

As to `Cc1nc(N)c2c(=O)[nH]c(C)cc2n1`, the inhibition in series [1] is 1%; in series [2], 0%; in series [3], 3%; in series [4], 5%.

`COc1cccc(-c2cc3c(c(N)nn3C)c(=O)[nH]2)c1`: the inhibition in series [1] was 6%; in series [2] it was 2%; in series [3], 6%; in series [4], 31%.

Turning to `Cc1cc2c(c(NS(C)(=O)=O)nn2C)c(=O)[nH]1`, the inhibition in series [1] was 0%; in series [2], 4%; in series [3], 27%; in series [4], -1%.

In the case of `COc1ccc(-c2cc3nn(-c4ccccc4)c(N)c3c(=O)[nH]2)cc1`, the inhibition in series [1] is 12%; in series [2], 6%; in series [3], 0%; in series [4], -3%.

Regarding `Cc1cc2nc(N)nc(N)c2c(=O)[nH]1`, the inhibition in series [1] worked out at 3%; in series [2] it was 6%; in series [3], 8%; in series [4] it was 16%.

Turning to `COc1ccc(S(=O)(=O)Nc2nn(C)c3cc(C)[nH]c(=O)c23)c(OC)c1`, the inhibition in series [1] was determined as 1%; in series [2], 3%; in series [3], 21%; in series [4], 6%.

For `COc1ccc(-c2cc3[nH]nc(N)c3c(=O)[nH]2)cc1`, the inhibition in series [1] is 7%; in series [2], 62%; in series [3], 7%; in series [4], 43%.

Take `Nc1n[nH]c2cc(-c3ccncc3)[nH]c(=O)c12`: the inhibition is 13% in series [1], 29% in series [2], 10% in series [3] and 34% in series [4].

On to `Nc1c2c(=O)[nH]c(-c3ccccc3)cc2nn1-c1ccccn1`, for which the inhibition in series [1] was -1%; in series [2], -4%; in series [3] it was -3%; in series [4] it was 18%.

Take `CN1CCN(c2ccc(-c3cc4nn(-c5ccccc5)c(N)c4c(=O)[nH]3)cc2)CC1`: the inhibition in series [1] came out at 4%; in series [2] it was 12%; in series [3], 23%; in series [4] it was 18%.

As for `COCCNc1nc(-c2ccccc2)cc2c1c(N)nn2C`, the inhibition in series [1] turned out to be 1%; in series [2] it was 0%; in series [3], 20%; in series [4], 8%.

As for `CC(=O)Nc1nn(C)c2cc(-c3ccccc3)[nH]c(=O)c12`, the inhibition in series [1] came out at 3%; in series [2], 3%; in series [3], 28%; in series [4] it was 4%. Besides, the concentration in solution in series [5] (solubility) came to 79 µg/mL (≈ 280 µM).

Consider `Nc1n[nH]c2cc(-c3cccnc3)[nH]c(=O)c12`, for which the inhibition in series [1] stood at 12%; in series [2], 36%; in series [3], 1%; in series [4], 27%.

Regarding `CN1CCN(c2ccc(-c3cc4[nH]nc(N)c4c(=O)[nH]3)cc2)CC1`, the inhibition in series [1] was 11%; in series [2], 83%; in series [3], 35%; in series [4] it was 68%.
